From ChEMBL document CHEMBL1151744, “New analgesics synthetically derived from the paracetamol metabolite N-(4-hydroxyphenyl)-(5Z,8Z,11Z,14Z)-icosatetra-5,8,11,14-enamide” (J Med Chem, 2008)
Active and inactive are the calls of the source. The calls are words filed in the database; no cut-off is given here.

Legend:
[1] = organism: Mus musculus; assay: Toxicity in C57BL/6 mouse assessed as loss of locomotor behavior; format: organism-based; details: in vivo
[2] = test system: Mus musculus; assay: Antinociceptive activity against formalin-induced nociceptive behavior in C57BL/6 mouse assessed as mean licking time at 275 mg/kg, ip administered 15 mins prior to formalin challenge measured after 15 to 45 mins relative to control; format: functional; details: route intraperitoneal
Method in brief: (§1)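 C57BL/6 mice (n = 6-8 per group) were habituated 15-20 min in an observation chamber with mirrors, then given the compound ip at 6 µL/g in PBS/DMSO. Formalin (5%, 20 µL) went into the dorsal left hind paw 15 min later. Licking of the injected paw was summed over 0-10 min (phase 1) and 15-45 min (phase 2) and expressed as % of the vehicle control. Groups were compared by t test.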

[3] = test system: Mus musculus; assay: Antinociceptive activity against formalin-induced nociceptive behavior in C57BL/6 mouse assessed as mean licking time lat 27.5 mg/kg, ip administered 15 mins prior to formalin challenge measured upto 10 mins relative to control; format: functional; details: route intraperitoneal; method in brief: as §1
[4] = test system: Mus musculus; assay: Antinociceptive activity against formalin-induced nociceptive behavior in C57BL/6 mouse assessed as mean licking time at 27.5 mg/kg, ip administered 15 mins prior to formalin challenge measured after 15 to 45 mins relative to control; format: functional; details: route intraperitoneal; method in brief: as §1
[5] = target: T1, Cannabinoid receptor 1 (Homo sapiens, UniProt P21554); assay: Displacement of [3H]CP-55940 from human recombinant CB1 receptor expressed in HEK293 cells at 10 uM; format: cell-based
T1 sequence (P21554 whole entry): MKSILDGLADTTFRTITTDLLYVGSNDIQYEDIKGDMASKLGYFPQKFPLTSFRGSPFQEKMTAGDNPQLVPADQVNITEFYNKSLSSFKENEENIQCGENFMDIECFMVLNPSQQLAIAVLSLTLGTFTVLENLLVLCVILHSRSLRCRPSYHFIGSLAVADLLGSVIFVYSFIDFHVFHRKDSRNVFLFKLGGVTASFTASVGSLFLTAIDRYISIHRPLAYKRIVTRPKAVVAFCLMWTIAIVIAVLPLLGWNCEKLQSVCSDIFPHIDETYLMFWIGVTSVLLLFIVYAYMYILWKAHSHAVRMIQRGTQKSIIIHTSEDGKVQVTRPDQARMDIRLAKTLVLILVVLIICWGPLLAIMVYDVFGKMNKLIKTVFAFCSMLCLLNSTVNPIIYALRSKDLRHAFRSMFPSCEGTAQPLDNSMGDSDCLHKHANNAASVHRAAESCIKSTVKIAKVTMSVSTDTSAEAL

[6] = target: T2, Prostaglandin G/H synthase 2 (Homo sapiens) (UniProt P35354); assay: Inhibition of cyclooxygenase 2 in human whole blood assessed as prostaglandin E2 level
T2 sequence (whole entry): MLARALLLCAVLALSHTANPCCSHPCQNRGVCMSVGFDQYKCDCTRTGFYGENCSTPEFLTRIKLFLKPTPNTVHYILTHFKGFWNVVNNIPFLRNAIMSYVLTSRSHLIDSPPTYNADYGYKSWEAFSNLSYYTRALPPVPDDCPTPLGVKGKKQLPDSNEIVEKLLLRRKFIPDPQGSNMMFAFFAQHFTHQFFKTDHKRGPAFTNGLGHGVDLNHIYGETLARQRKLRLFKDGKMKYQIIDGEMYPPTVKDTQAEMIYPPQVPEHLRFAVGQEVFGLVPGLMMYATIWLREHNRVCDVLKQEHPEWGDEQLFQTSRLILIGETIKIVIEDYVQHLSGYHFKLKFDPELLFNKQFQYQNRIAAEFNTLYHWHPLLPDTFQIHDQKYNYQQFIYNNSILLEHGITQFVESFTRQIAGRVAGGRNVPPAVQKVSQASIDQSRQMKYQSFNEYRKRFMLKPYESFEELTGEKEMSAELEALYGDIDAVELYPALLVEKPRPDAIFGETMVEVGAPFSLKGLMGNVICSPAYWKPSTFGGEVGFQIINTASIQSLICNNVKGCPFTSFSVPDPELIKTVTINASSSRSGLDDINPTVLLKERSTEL

[7] = target: T3, Fatty-acid amide hydrolase 1 (Rattus norvegicus) (UniProt P97612); assay: Inhibition of FAAH in rat brain membrane assessed as [14C]anandamide hydrolysis at 50 uM by scintillation counting; format: cell membranes
T3 sequence (whole entry): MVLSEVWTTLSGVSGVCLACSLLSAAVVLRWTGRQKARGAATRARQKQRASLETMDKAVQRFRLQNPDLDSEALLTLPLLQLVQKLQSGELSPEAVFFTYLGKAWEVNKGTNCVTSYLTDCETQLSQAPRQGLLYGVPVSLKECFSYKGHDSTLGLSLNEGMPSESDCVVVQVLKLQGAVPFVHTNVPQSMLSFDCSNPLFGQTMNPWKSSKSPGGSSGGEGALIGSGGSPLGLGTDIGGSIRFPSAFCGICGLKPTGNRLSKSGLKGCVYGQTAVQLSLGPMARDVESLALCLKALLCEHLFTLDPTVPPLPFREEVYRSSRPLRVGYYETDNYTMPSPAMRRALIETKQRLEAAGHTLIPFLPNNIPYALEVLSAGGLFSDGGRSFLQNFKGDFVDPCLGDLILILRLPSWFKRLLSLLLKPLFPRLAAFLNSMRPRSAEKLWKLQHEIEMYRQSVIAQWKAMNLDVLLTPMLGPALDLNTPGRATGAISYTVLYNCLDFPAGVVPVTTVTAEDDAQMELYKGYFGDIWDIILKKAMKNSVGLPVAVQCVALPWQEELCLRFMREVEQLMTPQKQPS
Method in brief: (§2)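 Enzyme source was a rat brain membrane pellet resuspended in 50 mM Tris-HCl, pH 9.0, 70 µg protein per assay. It was incubated with compound (10 or 50 µM) and [14C]anandamide (10000 cpm) for 30 min at 37 °C. After CHCl3/MeOH (1:1) extraction, [14C]ethanolamine in the aqueous phase was counted by scintillation. Points were run in duplicate.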

[8] = target: T4, Cannabinoid receptor 2 (Homo sapiens, UniProt P34972); assay: Displacement of [3H]CP-55940 from human recombinant CB2 receptor expressed in HEK293 cells at 10 uM; format: cell-based
T4 sequence (P34972 whole entry): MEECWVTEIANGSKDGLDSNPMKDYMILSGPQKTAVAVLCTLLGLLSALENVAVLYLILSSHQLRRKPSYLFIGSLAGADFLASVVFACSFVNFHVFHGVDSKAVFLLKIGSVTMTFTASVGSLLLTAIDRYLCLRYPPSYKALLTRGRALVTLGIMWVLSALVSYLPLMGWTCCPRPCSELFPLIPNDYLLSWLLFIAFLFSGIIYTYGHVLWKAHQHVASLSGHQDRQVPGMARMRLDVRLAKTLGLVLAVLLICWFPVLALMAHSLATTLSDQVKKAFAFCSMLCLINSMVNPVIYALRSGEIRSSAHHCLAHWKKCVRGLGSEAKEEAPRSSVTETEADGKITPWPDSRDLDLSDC

[9] = test system: Mus musculus; assay: Antinociceptive activity against formalin-induced nociceptive behavior in C57BL/6 mouse assessed as mean licking time at 55 mg/kg, ip administered 15 mins prior to formalin challenge measured after 15 to 45 mins relative to control; format: functional; details: route intraperitoneal; method in brief: as §1
[10] = test system: Mus musculus; assay: Antinociceptive activity against formalin-induced nociceptive behavior in C57BL/6 mouse assessed as mean licking time at 55 mg/kg, ip administered 15 mins prior to formalin challenge measured upto 10 mins relative to control; format: functional; details: route intraperitoneal; method in brief: as §1
[11] = target: Prostaglandin G/H synthase 1 (Homo sapiens, UniProt P23219); assay: Inhibition of cyclooxygenase 1 in human whole blood assessed as thromboxane B2 level; format: tissue-based
Sequence of Prostaglandin G/H synthase 1 (P23219 whole entry): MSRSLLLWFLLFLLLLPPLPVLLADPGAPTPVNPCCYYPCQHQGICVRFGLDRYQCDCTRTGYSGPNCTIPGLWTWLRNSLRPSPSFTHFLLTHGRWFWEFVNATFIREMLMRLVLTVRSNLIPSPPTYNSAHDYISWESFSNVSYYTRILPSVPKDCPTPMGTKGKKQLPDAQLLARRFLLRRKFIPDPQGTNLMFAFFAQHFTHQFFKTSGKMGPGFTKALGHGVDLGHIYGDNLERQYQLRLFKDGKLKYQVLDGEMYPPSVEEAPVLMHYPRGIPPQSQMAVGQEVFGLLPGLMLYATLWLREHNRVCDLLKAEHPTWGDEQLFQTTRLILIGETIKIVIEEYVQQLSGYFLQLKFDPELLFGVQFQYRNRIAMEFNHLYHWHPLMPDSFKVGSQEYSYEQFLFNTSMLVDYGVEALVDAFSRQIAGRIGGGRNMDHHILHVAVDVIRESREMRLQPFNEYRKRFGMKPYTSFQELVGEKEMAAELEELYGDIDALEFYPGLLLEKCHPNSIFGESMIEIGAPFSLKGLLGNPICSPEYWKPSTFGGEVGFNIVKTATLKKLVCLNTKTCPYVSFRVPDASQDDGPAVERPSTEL
Method in brief: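 Fresh whole blood came from a healthy volunteer free of NSAIDs for 2 weeks. 1 mL aliquots received test agent in DMSO and were left to clot for 1 h at 37 °C. Serum TXB2 was measured by GC-MS/MS, in quadruplicate.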

[12] = test system: Mus musculus; assay: Antinociceptive activity against formalin-induced nociceptive behavior in C57BL/6 mouse assessed as mean licking time at 275 mg/kg, ip administered 15 mins prior to formalin challenge measured upto 10 mins relative to control; format: functional; details: route intraperitoneal; method in brief: as §1
[13] = test system: Mus musculus; assay: Antinociceptive activity against formalin-induced nociceptive behavior in C57BL/6 mouse assessed as mean licking time at 200 mg/kg, ip administered 15 mins prior to formalin challenge measured upto 10 mins relative to control; format: functional; details: route intraperitoneal; method in brief: as §1
[14] = test system: Mus musculus; assay: Antinociceptive activity against formalin-induced nociceptive behavior in C57BL/6 mouse assessed as mean licking time at 200 mg/kg, ip administered 15 mins prior to formalin challenge measured after 15 to 45 mins relative to control; format: functional; details: route intraperitoneal; method in brief: as §1
[15] = target: T3, Fatty-acid amide hydrolase 1 (Rattus norvegicus); assay: Inhibition of FAAH in rat brain membrane assessed as [14C]anandamide hydrolysis at 10 uM by scintillation counting; format: cell membranes; method in brief: as §2
[16] = target: T4, Cannabinoid receptor 2; assay: Displacement of [3H]CP-55940 from human recombinant CB2 receptor expressed in HEK293 cells; format: cell-based
Method in brief: (§3)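 Membranes were from HEK-293 cells overexpressing human CB1 or CB2, with [3H]CP-55,940 as radioligand (Kd 0.18 nM CB1, 0.31 nM CB2). Test compound (1 nM-10 µM) was incubated 90 min at 30 °C. Displaced radioligand was counted by scintillation. Ki came from IC50 via Cheng-Prusoff, with triplicate points; single-concentration screens were run in duplicate.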

[17] = target: T1, Cannabinoid receptor 1; assay: Displacement of [3H]CP-55940 from human recombinant CB1 receptor expressed in HEK293 cells; format: cell-based; method in brief: as §3

Compound	Activity [1]	Activity [2] [%]	Activity [3] [%]	Activity [4] [%]	Activity [5] [%]	Activity [6]	inhibition [7] [%]	Activity [8] [%]	Activity [9] [%]	Activity [10] [%]	Activity [11]	Activity [12] [%]	Activity [13] [%]	Activity [14] [%]	inhibition [15] [%]	Ki [16] [µM]	Ki [17] [µM]
CC(=O)NCc1ccc(O)cc1	Non-toxic	37	227	97	5	inactive	4	7	71	128	inactive	50	–	–	–	–	–
CC(=O)Nc1ccc(O)cc1 [ACETAMINOPHEN]	–	–	–	–	13	–	22	15	–	–	Active	–	100	47	–	–	–
CCCCC/C=C\C/C=C\C/C=C\C/C=C\CCCC(=O)NCc1ccc(O)cc1	–	–	–	–	–	–	88	–	–	–	–	–	–	–	56	0.1	0.2
CCCCC/C=C\C/C=C\C/C=C\C/C=C\CCCC(=O)Nc1ccc(O)cc1	–	–	–	–	–	–	55	–	–	–	–	–	–	–	15	1.3	1.5
CCCCC/C=C\C/C=C\C/C=C\C/C=C\CCCC(=O)Nc1ccc(O)c(OC)c1	–	–	–	–	–	–	62	–	–	–	–	–	–	–	23	1	1.4
